Reference: ChEMBL document CHEMBL1151964, “Divergent modes of enzyme inhibition in a homologous structure-activity series” (J Med Chem, 2009)
Activity calls are given as the source filed them. The calls are words filed in the database; no cut-off is given here.

Assays:
[1] = target: Cruzipain (Trypanosoma cruzi) (UniProt P25779); assay: Inhibition of Trypanosoma cruzi cruzain assessed as colloidal aggregates particles formation after 5 mins by flow cytometry
Method in brief: (§1)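 Particle (aggregate) formation was assessed by flow cytometry, with some samples checked by dynamic light scattering. The value is the lowest concentration tested at which particles were seen.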

[2] = Inhibition of Beta-lactamase AmpC at 50 uM preincubated for 5 mins before substrate addition
Method in brief: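 β-Lactamase AmpC inhibition was tested at the concentration stated, both without and with 0.01% Triton X-100. A compound was called an aggregator when its inhibition was detergent-sensitive.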

Cruzipain [3] = target: T1, Cruzipain (Trypanosoma cruzi, UniProt P25779); assay: Inhibition of Trypanosoma cruzi cruzain preincubated for 5 mins before substrate addition
Method in brief: (§2)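 Cruzain IC50s were measured from dose-response curves with Triton X-100 in the assay buffer at either 0.01% or 0.001%. At 0.001% Triton, some runs included pre-incubation with BSA.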

Cruzipain [4] = target: T1, Cruzipain; assay: Inhibition of Trypanosoma cruzi cruzain preincubated for 5 mins before substrate addition in presence of 0.01% Triton X-100; method in brief: as §2
Cruzipain [5] = target: T1, Cruzipain; assay: Inhibition of Trypanosoma cruzi cruzain preincubated for 5 mins before substrate addition in presence of 0.001% Triton X-100; method in brief: as §2
[6] = target: Cruzipain (Trypanosoma cruzi) (UniProt P25779); assay: Inhibition of Trypanosoma cruzi cruzain at 200 uM preincubated for 5 mins before substrate addition
[7] = target: Cruzipain (Trypanosoma cruzi) (UniProt P25779); settings: 50 uM
[8] = target: Cruzipain (Trypanosoma cruzi) (UniProt P25779); settings: 5 uM
Cruzipain [9] = target: T1, Cruzipain; assay: Inhibition of Trypanosoma cruzi cruzain preincubated for 5 mins before substrate addition in presence of 0.001% Triton X-100 with 1 mg/ml bovine serum albumin
[10] = target: Cruzipain (Trypanosoma cruzi) (UniProt P25779); assay: Inhibition of Trypanosoma cruzi cruzain assessed as colloidal aggregates particles formation after 5 mins by flow cytometry in presence of 0.001% Triton X-100; method in brief: as §1

Chain of Cruzipain (Trypanosoma cruzi) (P25779 123-467 limits assumed): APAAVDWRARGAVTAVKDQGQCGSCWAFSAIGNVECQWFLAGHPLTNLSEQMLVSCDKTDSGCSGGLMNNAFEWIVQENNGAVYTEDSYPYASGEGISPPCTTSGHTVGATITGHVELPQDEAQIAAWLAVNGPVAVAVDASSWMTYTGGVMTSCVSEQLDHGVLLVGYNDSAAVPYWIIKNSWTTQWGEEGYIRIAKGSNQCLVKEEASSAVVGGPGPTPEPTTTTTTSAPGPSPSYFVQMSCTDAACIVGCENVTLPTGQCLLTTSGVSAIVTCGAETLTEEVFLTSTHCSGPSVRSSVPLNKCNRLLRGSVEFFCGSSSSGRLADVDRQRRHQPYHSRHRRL
T1 sequence (P25779 whole entry): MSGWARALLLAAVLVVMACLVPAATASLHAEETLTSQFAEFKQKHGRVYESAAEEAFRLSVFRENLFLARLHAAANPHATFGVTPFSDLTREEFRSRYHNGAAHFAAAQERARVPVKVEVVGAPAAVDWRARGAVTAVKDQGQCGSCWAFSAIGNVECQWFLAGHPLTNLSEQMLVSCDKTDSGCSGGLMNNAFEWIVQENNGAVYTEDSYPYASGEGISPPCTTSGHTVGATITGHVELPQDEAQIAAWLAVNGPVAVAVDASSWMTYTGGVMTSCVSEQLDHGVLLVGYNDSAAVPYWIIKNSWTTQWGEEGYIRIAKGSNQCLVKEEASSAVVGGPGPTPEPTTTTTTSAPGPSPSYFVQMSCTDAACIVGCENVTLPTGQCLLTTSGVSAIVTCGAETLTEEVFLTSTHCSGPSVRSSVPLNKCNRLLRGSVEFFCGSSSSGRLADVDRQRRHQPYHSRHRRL

Row | IC50 (Cruzipain [3]) | IC50 (Cruzipain [4]) | Structure (SMILES) | also measured
1 | > 100 µM | > 100 µM | Cn1ccc(NC(=O)c2nnc(-c3ccccc3N)o2)n1 | Activity [1]: 200 µM; IC50 (Cruzipain [5]): > 100 µM
2 | 32 µM | – | Nc1ccccc1-c1nnc(C(=O)N[C@@H]2c3ccccc3C[C@@H]2O)o1 | –
3 | 52 µM | – | Nc1ccccc1-c1nnc(C(=O)NCc2c(N)cccc2F)o1 | –
4 | > 100 µM | – | Nc1ccccc1-c1nnc(C(=O)NCCN2CCNC2=O)o1 | –
5 | – | 182 µM | Nc1ncccc1C(=O)OCC(=O)Nc1ccc2c(c1)OCCO2 | inhibition [6]: 51%
6 | 11 µM | 11 µM | Nc1ccccc1-c1nnc(C(=O)NC2Cc3ccccc3C2)o1 | –
7 | 23 µM | – | Nc1ccccc1-c1nnc(C(=O)NCc2ccnc(N3CCSCC3)c2)o1 | –
8 | 11 µM | – | Cc1cc(NC(=O)c2nnc(-c3ccccc3N)o2)[nH]n1 | IC50 (Cruzipain [5]): 11 µM
9 | > 100 µM | > 100 µM | Cn1nccc1NC(=O)c1nnc(-c2ccccc2N)o1 | –
10 | 0.5 µM | – | Cc1ccc(-c2cc(NC(=O)c3nnc(-c4ccccc4N)o3)[nH]n2)cc1 | IC50 (Cruzipain [5]): 0.5 µM

The remaining lines, values behind:

Row | Structure (SMILES) | IC50 (Cruzipain [3]) | IC50 (Cruzipain [4]) | also measured
11 | Cc1cc(NC(=O)c2nnc(-c3ccccc3N)o2)n[nH]1 | – | – | Activity [1]: 50 µM; inhibition [2]: inactive
12 | Nc1ccccc1-c1nnc(C(=O)NCCN2CCOCC2)o1 | > 100 µM | > 100 µM | IC50 (Cruzipain [5]): > 100 µM
13 | CC(NC(=O)c1nnc(-c2ccccc2N)o1)C12CC3CC(CC(C3)C1)C2 (configuration not stated) | 18 µM | 18 µM | –
14 | Nc1ccccc1-c1nnc(C(=O)NCc2ccc(Oc3ccccc3)cc2)o1 | 6 µM | 6 µM | –
15 | Cc1nn(-c2ccccc2)nc1CNC(=O)c1nnc(-c2ccccc2N)o1 | 7 µM | – | –
16 | Nc1ccccc1-c1nnc(C(=O)NC2CCc3ccccc32)o1 (configuration not stated) | 17 µM | – | –
17 | Nc1ccccc1-c1nnc(C(=O)NCc2cccc(N3CCOCC3)c2)o1 | 33 µM | – | –
18 | Nc1ncccc1C(=O)OCC(=O)Nc1ccccc1OC(F)F | – | 126 µM | inhibition [6]: 58%
19 | Nc1ccccc1-c1nnc(C(=O)NCc2ccc3c(c2)OCO3)o1 | 6 µM | – | –
20 | Cc1cccc(C(=O)OCC(=O)Nc2cc(Cl)ccc2Cl)c1 | – | > 200 µM | inhibition [6]: 5%
21 | Nc1ccccc1-c1nnc(C(=O)Nc2cc(-c3cccs3)[nH]n2)o1 | – | – | inhibition [7]: Active; inhibition [8]: Active
22 | Nc1ccccc1C(=O)NCC(=O)NC1CCCCC1 | – | – | inhibition [6]: 15%
23 | Nc1ccccc1-c1nnc(C(=O)Nc2cc(-c3cccs3)n[nH]2)o1 | 1 µM | – | IC50 (Cruzipain [9]): 102 µM; IC50 (Cruzipain [5]): 1 µM
24 | Nc1ccccc1-c1nnc(C(=O)NCc2ccccc2OC2CCOCC2)o1 | 42 µM | – | –
25 | COc1cc(CNC(=O)c2nnc(-c3ccccc3N)o2)cc(OC)c1OC | > 100 µM | – | –
26 | Nc1ncccc1C(=O)NCC(=O)NC1CCCCC1 | – | – | inhibition [6]: 16%
27 | Nc1ccccc1-c1nnc(C(=O)NCCCN2CCCC2=O)o1 | > 100 µM | > 100 µM | Activity [1]: > 200 µM; IC50 (Cruzipain [5]): > 100 µM; Activity [10]: inactive
28 | CC(C)(C)c1cc(NC(=O)c2nnc(-c3ccccc3N)o2)[nH]n1 | 2 µM | – | IC50 (Cruzipain [5]): 2 µM
29 | O=C(COC(=O)c1ccccn1)Nc1cc(Cl)ccc1Cl | – | > 200 µM | inhibition [6]: 16%
30 | Nc1ccccc1-c1nnc(C(=O)Nc2ccc3oc4c(c3c2)CCCC4)o1 | 2 µM | – | Activity [1]: > 100 µM; inhibition [2]: Active; IC50 (Cruzipain [5]): 2 µM
